Inconclusive results are not listed.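 Rule for the calls, unless noted: active = viability at or below 27.92% in each of two runs, the all-compound median minus 4 SD; inconclusive = no clear call, values can overlap the other calls; inactive = the rest.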
Assays:
[1] = OD615 S. cerevisiae growth inhibition, permissive medium, pilot counter-assay, permissive growth control for S. cerevisiae lifespan shortening project (AID 705;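 active = growth inhibition above 25% in both replicates, a cutoff set 3 SD above the mean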); settings: OD615, 24 h, at 10 µM, active compounds read high
How it was run: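 System: S. cerevisiae with engineered DeaD lifespan system / Measured by: absorbance (optical density) at 615 nm / Read-out: reduction in yeast growth (OD615) / Times: 4 h cell pre-growth, 24 h exposure at 30 °C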

[2] = Restrictive medium S. cerevisiae growth inhibition, OD615, pilot screen of yeast lifespan reduction project, restrictive growth control (AID 706;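 active = growth inhibition above a set limit, 3 SD over mean compound inhibition, in both replicates, cut at about 43% in these data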;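 note: modified DeaD lifespan yeast strain shifted to restrictive glucose medium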); settings: OD615, 48 h, at 10 µM, active compounds read high
How it was run: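 System: Engineered S. cerevisiae DeaD strain | Buffer or medium: Glucose-based CSMM-D restrictive medium | Schedule: 4 h pre-incubation, 48 h exposure at 30 °C | Technique: Optical density at 615 nm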

[3] = viability gain of MRP-1-high H69AR cells under doxorubicin, pilot screen, MRP-1 activator project, CellTiter-Glo, duplicate (AID 807;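 active = viability increase at or above a cutoff of the median across tested compounds plus 3 SD, cut at about 8.5% in these data, passing the limit was not always enough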;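 note: compound pretreatment 18-22 h then 72 h combined with doxorubicin; 0% = doxorubicin alone and 100% = vehicle without doxorubicin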); settings: H69AR viability with doxorubicin, CellTiter-Glo luminescence; at 10 µM; active compounds read high
[4] = growth suppression of beta-catenin knockout HCT116, pilot screen, human colon tumor cells (AID 823;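 active = cell viability at or below a set limit in both duplicate runs, the limit being the all-compound median minus 4 SD, cut at about 23% in these data, passing the limit was not always enough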;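 note: 0% = wells killed by 20 µM Hyamine and 100% = untreated DMSO cell wells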); settings: CellTiter-Glo, 60 h, at 10 µM, active compounds read low
[5] = growth suppression of PTEN-deleted HCT116, pilot screen, cell-based, HCT116 clonal line, CellTiter-Glo (AID 824); settings: 60 h, at 10 µM, active compounds read low;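 note: 0% = 20 µM Hyamine control and 100% = vehicle cell control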
[6] = inhibitors of the yeast RAM network, pilot screen, dse1pr::URA3 reporter, 5-FOA selection (AID 869;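 active = inhibition over a set limit, the all-compound mean plus 3 SD, in both replicate runs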;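 note: 0% = DMSO wells with no growth and 100% = 10 µM 1-NA-PP1 with full growth; RAM network block rescues cells from 5-FOA so hits raise OD615 growth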); settings: S. cerevisiae dse1pr::URA3 5-FOA growth, OD615, 2 d; at 10 µM; active compounds read high; strain carries analog-sensitive mutant Cbk1 kinase
[7] = RAM signaling pathway blockade in yeast – S. cerevisiae, Pdr1DBD-CYC8 efflux-inhibited sensitized strain, primary screen (AID 1298;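 active = RAM network inhibition above 8.4% in each of two replicates, 3 SD over the compound average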;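 note: 0% = DMSO untreated cells without growth and 100% = 10 µM 1-NA-PP1 full growth; higher means more yeast growth rescued from 5-FOA killing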); settings: S. cerevisiae cbk1-as DSE1-URA3 strain, 5-FOA growth OD615, 2 d; at 50 µM; active compounds read high

Cn1nnnc1P(=O)(c1ccccc1)c1ccccc1
inactive: growth inhibition [1] 0.165% | growth inhibition [2] 0.5% | viability increase [3] 0.85% | viability [4] 103% | viability [5] 102% | inhibition [6] 0.995% | RAM network inhibition [7] 1.32%

COc1cc(C2NC(=O)N(C)C3=C2C(=O)CCC3)cc(OC)c1OC (stereo not given)
inactive: growth inhibition [1] -3.03% | growth inhibition [2] -17.1% | viability increase [3] -0.05% | viability [4] 104% | viability [5] 99% | inhibition [6] 2.73% | RAM network inhibition [7] 4.71%

CNC(=O)N(C1=NCC(C)(C)S1)c1ccc(F)c(Cl)c1
inactive: growth inhibition [1] -4.53% | growth inhibition [2] -16.6% | viability increase [3] -6.94% | viability [4] 40.4% | viability [5] 35.7% | inhibition [6] 1.26% | RAM network inhibition [7] 4.61%

Nc1nonc1C(=O)NCCc1ccccc1
inactive: growth inhibition [1] -6.66% | growth inhibition [2] 6.3% | viability increase [3] -0.05% | viability [4] 116% | viability [5] 99.6% | inhibition [6] 0.71% | RAM network inhibition [7] -0.76%

CCOCCn1c(SCc2ccccc2)nc2c1c(=O)[nH]c(=O)n2C
inactive: growth inhibition [1] -16.6% | growth inhibition [2] -27.6% | viability increase [3] -1.41% | viability [4] 104% | viability [5] 96.7% | inhibition [6] 0.205% | RAM network inhibition [7] 7.51%

Cc1cc(C)c2c(N)c(C(=O)Nc3nccs3)sc2n1
inactive: growth inhibition [1] 0.355% | growth inhibition [2] 16.4% | viability increase [3] -5.52% | viability [4] 87.8% | viability [5] 90.5% | inhibition [6] 2% | RAM network inhibition [7] -0.11%

COc1ccccc1NC(=O)c1cccc(S(=O)(=O)N2CCOCC2)c1
inactive: growth inhibition [1] 7.87% | growth inhibition [2] 0.14% | viability increase [3] -0.79% | viability [4] 103% | viability [5] 96.7% | inhibition [6] 2.99% | RAM network inhibition [7] 0.68%

O=C1c2ccccc2C(=O)N1CCCCN(C(=O)c1ccco1)c1ccc(Cl)cc1
inactive: growth inhibition [1] -1.78% | growth inhibition [2] -17.5% | viability increase [3] -2.82% | viability [4] 102% | viability [5] 91.1% | inhibition [6] 2.79% | RAM network inhibition [7] 5.33%

COc1ccc(NC(=O)C2=C(C)NC(=O)NC2c2cccc(OC)c2OC)c(OC)c1 (stereo not given)
inactive: growth inhibition [1] -15.4% | growth inhibition [2] -22.3% | viability increase [3] 0.09% | viability [4] 103% | viability [5] 103% | inhibition [6] 0.405% | RAM network inhibition [7] -1.04%

COc1cccc(C2CC(c3ccc(Cl)cc3Cl)n3nc(N)nc3N2)c1 (stereo not given)
inactive: growth inhibition [1] -1.58% | growth inhibition [2] 18.6% | viability increase [3] 4.01% | viability [4] 90.8% | viability [5] 90.8% | inhibition [6] 1.79% | RAM network inhibition [7] 8.01%

CCOC(=O)CC(=O)Nc1ccc(Br)cc1C(=O)O
inactive: growth inhibition [1] -18.4% | growth inhibition [2] -18.8% | viability increase [3] 1.24% | viability [4] 101% | viability [5] 97.2% | inhibition [6] 2.16% | RAM network inhibition [7] 7.52%

CCOC(=O)c1cnc2c(C)c(Cl)ccc2c1N1CCOCC1
inactive: growth inhibition [1] -1.27% | growth inhibition [2] -2.46% | viability increase [3] -6.05% | viability [4] 77% | viability [5] 81.3% | inhibition [6] 0.755% | RAM network inhibition [7] 3.29%

O=C(CCn1c(=O)oc2ccccc21)Nc1ccc2c(c1)OCCO2
inactive: growth inhibition [1] -3.18% | growth inhibition [2] -9.54% | viability increase [3] -3.68% | viability [4] 103% | viability [5] 96% | inhibition [6] 1.88% | RAM network inhibition [7] 3.61%

Cc1ccc2oc(=O)c3cc(C(=O)N4CCN(C(=O)c5ccco5)CC4)sc3c2c1
inactive: growth inhibition [1] -9.32% | growth inhibition [2] -1.79% | viability increase [3] -2.75% | viability [4] 102% | viability [5] 99.5% | inhibition [6] 2.8% | RAM network inhibition [7] 3.77%

CCOCCn1c(SCCc2ccccc2)nc2c1c(=O)[nH]c(=O)n2C
inactive: growth inhibition [1] -3.39% | growth inhibition [2] 10.7% | viability increase [3] -1.92% | viability [4] 98.8% | viability [5] 98.9% | inhibition [6] 1.69% | RAM network inhibition [7] 0.11%

COc1ccc2ccccc2c1C1CC(=O)N2CN(Cc3ccco3)CSC2=C1C#N (stereo not given)
inactive: growth inhibition [1] 1.42% | growth inhibition [2] 16.4% | viability increase [3] -5.39% | viability [4] 82.5% | viability [5] 80.9% | inhibition [6] 3.5% | RAM network inhibition [7] 3.82%

O=C1C2C3c4ccccc4C(c4ccccc43)C2C(=O)N1Cc1ccco1 (stereo not given)
inactive: growth inhibition [1] -2.21% | growth inhibition [2] 5.63% | viability increase [3] -3.21% | viability [4] 97% | viability [5] 93.4% | inhibition [6] 0% | RAM network inhibition [7] 4.51%

CCc1nnc(NC(=O)CN2CCOCC2)s1
inactive: growth inhibition [1] -2.81% | growth inhibition [2] -19.4% | viability increase [3] -1.62% | viability [4] 95.8% | viability [5] 101% | inhibition [6] 1.18% | RAM network inhibition [7] 6.14%

COc1cc(C2C(C(=O)c3cccs3)=C(O)C(=O)N2Cc2ccco2)cc(OC)c1OC (stereo not given)
inactive: growth inhibition [1] -6.95% | growth inhibition [2] -3.81% | viability increase [3] -4.93% | viability [4] 93.1% | viability [5] 92.4% | inhibition [6] 2.94% | RAM network inhibition [7] 5%

COCCCNC(=O)CN(c1ccc(Cl)c(Cl)c1)S(C)(=O)=O
inactive: growth inhibition [1] 0.93% | growth inhibition [2] -7.01% | viability increase [3] -1.44% | viability [4] 99.4% | viability [5] 101% | inhibition [6] 0.96% | RAM network inhibition [7] -0.77%

CC(C)COC(=O)c1ccc(NC(=O)C2C3CCC(C3)C2C(=O)O)cc1 (stereo not given)
inactive: growth inhibition [1] -7.04% | growth inhibition [2] -5.98% | viability increase [3] 0.09% | viability [4] 87.4% | viability [5] 90% | inhibition [6] 0.68% | RAM network inhibition [7] 0.37%

O=C(CCCC(=O)n1cnc2ccccc21)n1cnc2ccccc21
inactive: growth inhibition [1] -3.46% | growth inhibition [2] 4.09% | viability increase [3] -1.98% | viability [4] 96.2% | viability [5] 92.9% | inhibition [6] 1.08% | RAM network inhibition [7] 0.98%

Cc1nc2sc(C(c3ccco3)N3CCC(C)CC3)c(O)n2n1 (stereo not given)
inactive: growth inhibition [1] -6.81% | growth inhibition [2] 1.09% | viability increase [3] -1.29% | viability [4] 102% | viability [5] 103% | inhibition [6] 0.77% | RAM network inhibition [7] 2.81%

Cc1[nH]nc2c1/C(=N\O)CC(C)(C)C2
inactive: growth inhibition [1] 12.7% | growth inhibition [2] -8.1% | viability increase [3] -2% | viability [4] 94.2% | viability [5] 98.1% | inhibition [6] 1.48% | RAM network inhibition [7] -1.33%

Cc1cc(C)c(NC(=O)CN2CCN(C)CC2)c(C)c1
inactive: growth inhibition [1] -1.99% | growth inhibition [2] 4.72% | viability increase [3] -1.53% | viability [4] 112% | viability [5] 92.3% | inhibition [6] 2.21% | RAM network inhibition [7] 1.38%

Cc1cc(C)c(C#N)c(SCC(=O)c2cccs2)n1
inactive: growth inhibition [1] -9.34% | growth inhibition [2] 1.01% | viability increase [3] -4.41% | viability [4] 78% | viability [5] 84.8% | inhibition [6] 1.6% | RAM network inhibition [7] 0.97%

C=C(C)Cn1c(C2CC(=O)N(c3ccccc3F)C2)nc2ccccc21 (stereo not given)
inactive: growth inhibition [1] -9.62% | growth inhibition [2] -5.32% | viability increase [3] -2.5% | viability [4] 100% | viability [5] 105% | inhibition [6] 0.42% | RAM network inhibition [7] 1.56%

O=C1c2ccccc2C(=O)N1CCCc1nc2ccccc2c(=O)n1Cc1ccco1
inactive: growth inhibition [1] -12.9% | growth inhibition [2] -12.6% | viability increase [3] -1.68% | viability [4] 93.6% | viability [5] 93.5% | inhibition [6] 3.96% | RAM network inhibition [7] 7.66%

O=C(NCCc1ccccc1)c1ccc(Br)o1
inactive: growth inhibition [1] -7.62% | growth inhibition [2] 1.48% | viability increase [3] 0.4% | viability [4] 104% | viability [5] 103% | inhibition [6] 0.77% | RAM network inhibition [7] 1.44%

CCn1c(N2CCC(C)CC2)nc2c1c(=O)n(C)c(=O)n2C
inactive: growth inhibition [1] -10.5% | growth inhibition [2] 1.69% | viability increase [3] -0.88% | viability [4] 92.9% | viability [5] 85% | inhibition [6] 1.12% | RAM network inhibition [7] 0.06%

COc1cccc(N(CC(=O)NCc2cccnc2)S(C)(=O)=O)c1
inactive: growth inhibition [1] -11.3% | growth inhibition [2] -4.04% | viability increase [3] -1.47% | viability [4] 95.1% | viability [5] 94.6% | inhibition [6] 0.625% | RAM network inhibition [7] 3.01%

COc1ccccc1N(C(=O)NCc1ccccc1)C1=NCC(C)S1 (stereo not given)
inactive: growth inhibition [1] -16% | growth inhibition [2] -11.9% | viability increase [3] -3.44% | viability [4] 93.4% | viability [5] 89.2% | inhibition [6] 2.22% | RAM network inhibition [7] 7.42%

O=C(NCc1ccc(Cl)cc1)c1cccnc1
inactive: growth inhibition [1] -1.45% | growth inhibition [2] 9.27% | viability increase [3] -0.63% | viability [4] 92.8% | viability [5] 93.6% | inhibition [6] 1.8% | RAM network inhibition [7] 0.15%

CCN(CC)S(=O)(=O)c1cc(C(=O)Nc2ccc(Cl)cn2)ccc1C
inactive: growth inhibition [1] -5.56% | growth inhibition [2] -11.5% | viability increase [3] 2.78% | viability [4] 52.9% | viability [5] 74.2% | inhibition [6] 1.1% | RAM network inhibition [7] -0.26%

O=C1CSC(c2nn(-c3ccccc3)cc2-c2cc3ccccc3oc2=O)N1Cc1ccco1 (stereo not given)
inactive: growth inhibition [1] -1.13% | growth inhibition [2] 1.33% | viability increase [3] -4.75% | viability [4] 77.4% | viability [5] 76.9% | inhibition [6] 2.16% | RAM network inhibition [7] 2.95%
